The target in test [1] is T1, Neprilysin (Sus scrofa, UniProt P19621).
T1 sequence (P19621 whole entry): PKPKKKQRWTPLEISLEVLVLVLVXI
Kind of test: Inhibition of pig kidney NEP by fluorimetry. In outline:
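Fluorescence was read at λex 340 nm and λem 530 nm. IC50 was derived from inhibition curves, and the assay was validated with a reference inhibitor IC50.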

For test [2], the target named is Angiotensin-converting enzyme (Homo sapiens, UniProt P12821). Kind of test: Inhibition of human recombinant ACE by fluorimetry.
The target of test [3] is T2, Endothelin-converting enzyme 1 (Homo sapiens, UniProt P42892).
T2 sequence (P42892 whole entry): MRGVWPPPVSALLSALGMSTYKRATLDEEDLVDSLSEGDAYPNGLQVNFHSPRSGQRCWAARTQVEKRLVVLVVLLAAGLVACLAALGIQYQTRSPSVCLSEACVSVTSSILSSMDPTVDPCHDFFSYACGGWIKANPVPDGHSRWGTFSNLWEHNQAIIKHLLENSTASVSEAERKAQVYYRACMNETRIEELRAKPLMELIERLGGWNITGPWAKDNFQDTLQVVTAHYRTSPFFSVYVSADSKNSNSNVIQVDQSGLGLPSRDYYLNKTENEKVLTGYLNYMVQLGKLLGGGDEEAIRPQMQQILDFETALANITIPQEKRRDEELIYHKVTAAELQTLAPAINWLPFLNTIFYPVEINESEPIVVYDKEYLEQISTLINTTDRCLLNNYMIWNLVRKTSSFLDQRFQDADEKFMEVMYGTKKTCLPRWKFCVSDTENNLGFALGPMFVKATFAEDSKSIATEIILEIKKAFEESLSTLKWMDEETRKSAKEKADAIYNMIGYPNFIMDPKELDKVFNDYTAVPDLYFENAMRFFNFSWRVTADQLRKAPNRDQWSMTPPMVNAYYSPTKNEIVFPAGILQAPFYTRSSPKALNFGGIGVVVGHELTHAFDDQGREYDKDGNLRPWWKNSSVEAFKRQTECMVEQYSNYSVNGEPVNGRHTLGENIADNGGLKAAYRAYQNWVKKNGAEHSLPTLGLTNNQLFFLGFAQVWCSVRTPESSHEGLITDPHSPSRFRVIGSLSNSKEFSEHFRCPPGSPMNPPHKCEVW
The experiment in a line: Inhibition of human recombinant ECE1 by fluorimetry.

The results in this text go back to ChEMBL document CHEMBL1154033, “Synthesis and enzymatic evaluation of novel partially fluorinated thiol dual ACE/NEP inhibitors” (Bioorg Med Chem Lett, 2009).

SMILES strings stand for the structures. pIC50: −log10 of the molar value.

Chain of Angiotensin-converting enzyme (P12821 whole entry): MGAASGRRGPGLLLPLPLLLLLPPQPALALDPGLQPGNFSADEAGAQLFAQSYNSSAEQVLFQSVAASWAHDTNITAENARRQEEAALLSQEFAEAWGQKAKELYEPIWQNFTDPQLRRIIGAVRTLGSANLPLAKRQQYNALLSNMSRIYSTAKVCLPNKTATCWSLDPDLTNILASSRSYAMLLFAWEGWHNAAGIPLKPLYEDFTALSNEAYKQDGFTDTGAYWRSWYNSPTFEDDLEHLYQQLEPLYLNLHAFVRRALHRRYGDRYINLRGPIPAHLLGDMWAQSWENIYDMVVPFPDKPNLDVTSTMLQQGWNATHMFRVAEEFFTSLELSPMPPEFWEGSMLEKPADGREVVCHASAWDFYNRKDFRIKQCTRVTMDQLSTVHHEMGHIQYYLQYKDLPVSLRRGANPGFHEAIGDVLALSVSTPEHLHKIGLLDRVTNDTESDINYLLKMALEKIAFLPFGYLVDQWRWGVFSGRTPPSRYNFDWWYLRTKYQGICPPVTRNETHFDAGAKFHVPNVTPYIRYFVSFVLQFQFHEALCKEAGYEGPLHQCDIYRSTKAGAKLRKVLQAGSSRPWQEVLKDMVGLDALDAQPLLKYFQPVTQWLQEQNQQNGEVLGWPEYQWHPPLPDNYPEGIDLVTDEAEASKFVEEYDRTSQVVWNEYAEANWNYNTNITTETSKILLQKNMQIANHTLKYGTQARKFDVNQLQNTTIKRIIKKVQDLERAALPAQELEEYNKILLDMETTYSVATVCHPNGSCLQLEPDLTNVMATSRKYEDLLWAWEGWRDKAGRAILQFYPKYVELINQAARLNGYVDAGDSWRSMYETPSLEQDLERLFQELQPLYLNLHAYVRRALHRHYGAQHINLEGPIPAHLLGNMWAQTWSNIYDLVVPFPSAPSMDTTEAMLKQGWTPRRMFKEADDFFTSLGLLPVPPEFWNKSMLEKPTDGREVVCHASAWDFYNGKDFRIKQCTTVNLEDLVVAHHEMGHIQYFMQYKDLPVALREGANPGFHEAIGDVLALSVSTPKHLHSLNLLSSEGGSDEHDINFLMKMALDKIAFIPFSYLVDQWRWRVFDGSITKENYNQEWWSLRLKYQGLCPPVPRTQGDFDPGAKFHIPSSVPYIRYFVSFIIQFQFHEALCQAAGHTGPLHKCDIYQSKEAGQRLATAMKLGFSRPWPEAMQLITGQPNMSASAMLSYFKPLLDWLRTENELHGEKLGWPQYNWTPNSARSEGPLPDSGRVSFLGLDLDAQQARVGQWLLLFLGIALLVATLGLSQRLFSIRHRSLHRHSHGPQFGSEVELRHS

As to `O=C(O)CNC(=O)C(CS)Cc1ccccc1` (stereo not drawn) [THIORPHAN], in test [1], the pIC50 was 8.21.
As for `O=C(CC(S)C(F)(F)F)NC(Cc1ccccc1)C(=O)NC(Cc1ccc(O)cc1)C(=O)O` (stereo not drawn), the values for the negative-log IC50 (pIC50) in test [2], in test [1] and in test [3] were 6.55, 6.37 and below 5.00, respectively.
Regarding `O=C(CC(S)C(F)(F)F)NC(Cc1c[nH]c2ccccc12)C(=O)O` (stereo not drawn), the figures for the negative-log IC50 (pIC50) in test [2], in test [1] and in test [3] were 6.40, 6.24 and below 5.00, respectively.
Regarding `O=C(CC(S)C(F)(F)C(F)(F)F)NC(Cc1ccccc1)C(=O)O` (stereo not drawn), the negative-log IC50 (pIC50) in test [2] is 6.00; in test [1], 5.94; in test [3] it was 5.62.
The matching figures for `O=C(CC(S)C(F)(F)F)NC(Cc1ccccc1)C(=O)O` (stereo not drawn): 6.08, 6.52 and below 5.00.
`CC(C)CC(S)CC(=O)NC(Cc1ccccc1)C(=O)NC(Cc1ccc(O)cc1)C(=O)O` (stereo not drawn) showed a pIC50 in test [1] of 7.30.
Take `O=C(CC(S)C(F)(F)F)NC(Cc1ccc(F)cc1)C(=O)O` (stereo not drawn): the values for the pIC50 in test [2], in test [1] and in test [3] were 6.52, 6.64 and below 5.00, respectively.
For `CC(C)CC(S)CC(=O)NC(Cc1ccccc1)C(=O)O` (stereo not drawn) the same measures were below 5.00, 7.39 and below 5.00.
Consider `O=C(CC(S)C(F)(F)F)NC(Cc1ccc(O)cc1)C(=O)O` (stereo not drawn), for which the pIC50 in test [2] was 6.80; in test [1], 7.10; in test [3], below 5.00.
